Usually inhibition stands for the change of the read-out against control, counted positive when it falls.

Data on 7 compounds can be found in ChEMBL document CHEMBL3244326, “Synthesis and antiviral activity of certain thiazole C-nucleosides” (J Med Chem, 1977).

Activity calls are given as the source filed them. The rule behind the calls is not given here.

Data set [1] concerns Ehrlich. Description: Inhibition of purine nucleotide biosynthesis in mouse Ehrlich ascites tumor cells assessed as inhibition of [14C]hypoxanthine into guanine nucleotides at 1 mM after 60 mins incubation. It is filed as functional. Particulars: 1 h. The method, boiled down: (§1)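 Ehrlich ascites tumor cell suspensions preincubated at 37 °C for 20 min with or without 1 mM compound. [14C]Hypoxanthine (55 µCi/µmol) then added to a final 0.1 mM, followed by 60 min more incubation. Adenine (AMP+ADP+ATP) and guanine (GMP+GDP+GTP) nucleotides separated by TLC on PEI-cellulose; % inhibition of label incorporation.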

The next data set relates to Human alphaherpesvirus 1. Description: Antiviral activity against type 1 herpes simplex virus type 1 infected in human KB cells assessed as reduction in cytopathic effect after 72 hrs incubation. In kind it is functional, organism-based. The method, boiled down:
(§2)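 Human nasopharyngeal carcinoma (KB) cells infected with virus and tested at compound concentrations of 1000 to 1 ug/ml. After 72 h incubation at 37 °C, inhibition of viral cytopathic effect was scored by observation and expressed as a virus rating (VR). Values are the average of one to five tests.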
(Damage to the host cells serves as the signal in cytopathic effect assays.)

A further data set concerns KB. Description: Antiviral activity against type 13 rhinovirus infected in human KB cells assessed as reduction in cytopathic effect after 72 hrs incubation. It is filed as functional, cell-based. To be noted: Human rhinovirus A13. Summed up: as §2
The subject of data set [2] is Ehrlich. As to the kind of experiment: Inhibition of purine nucleotide biosynthesis in mouse Ehrlich ascites tumor cells assessed as inhibition of [14C]hypoxanthine into adenine nucleotides at 1 mM after 60 mins incubation. It is filed as functional. To be noted: 1 h. The method, boiled down:
as §1

The test system of data set [3] is Mus musculus. As to the kind of experiment: Toxicity in mouse assessed as survival at 104 mg/kg, po. In kind it is organism-based. The arrangement: dose 104 mg/kg, route oral. To be noted: in vivo. The method, boiled down: (§3)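 Uninfected toxicity-control mice, 5 per dose, received compound by the oral route alongside the infected groups. Survivors/total recorded, and weight gain was observed.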

Data set [4] concerns Human respirovirus 1. Description: Antiviral activity against type 1 parainfluenza virus infected in mouse assessed as mouse mean death day at 52 mg/kg, po thrice a day for 8 days after 1 hr viral infection (reference value: 8.9 days). In kind it is functional.
In data set [5] the test system is Human respirovirus 1. Description: Antiviral activity against type 1 parainfluenza virus infected in mouse assessed as mouse survival at 104 mg/kg, po thrice a day for 8 days after 1 hr viral infection. In kind it is functional, organism-based. More on the design: dose 104 mg/kg. The method, boiled down:
(§4)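 Sendai (type 1 parainfluenza) virus given intranasally to female mice (18-20 g). Oral dosing three times daily for 8 days, beginning 1 h post-inoculation; 10 infected mice per dose, with a carboxymethylcellulose placebo group. Survivors/total counted, with p values for the survivor increase.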

Data set [6] relates to Human respirovirus 1. As to the kind of experiment: Antiviral activity against type 1 parainfluenza virus infected in mouse assessed as mouse mean death day at 104 mg/kg, po thrice a day for 8 days after 1 hr viral infection (reference value: 8.9 days). In kind it is functional.
Data set [7] has as its system Human respirovirus 1. As to the kind of experiment: Antiviral activity against type 1 parainfluenza virus infected in mouse assessed as mouse mean death day at 26 mg/kg, po thrice a day for 8 days after 1 hr viral infection (reference value: 8.9 days). It is filed as functional.
The subject of data set [8] is Human respirovirus 1. As to the kind of experiment: Antiviral activity against type 1 parainfluenza virus infected in mouse assessed as mouse survival at 155 mg/kg, po thrice a day for 8 days after 1 hr viral infection. In kind it is functional, organism-based. The arrangement: dose 155 mg/kg. Summed up: as §4
Data set [9] relates to Human respirovirus 1. As to the kind of experiment: Antiviral activity against type 1 parainfluenza virus infected in mouse assessed as mouse mean death day at 77.5 mg/kg, po thrice a day for 8 days after 1 hr viral infection (reference value: 8.9 days). It is filed as functional.
The subject of data set [10] is Human respirovirus 1. Description: Antiviral activity against type 1 parainfluenza virus infected in mouse assessed as mouse survival at 38.8 mg/kg, po thrice a day for 8 days after 1 hr viral infection. It is filed as functional, organism-based. The arrangement: dose 38.8 mg/kg. The method, boiled down:
as §4

Data set [11] concerns Human respirovirus 1. Description: Antiviral activity against type 1 parainfluenza virus infected in mouse assessed as mouse mean death day at 38.8 mg/kg, po thrice a day for 8 days after 1 hr viral infection (reference value: 8.9 days). It is filed as functional.
Data set [12] relates to Mus musculus. Description: Toxicity in mouse assessed as survival at 77.5 mg/kg, po. It is filed as organism-based. More on the design: dose 77.5 mg/kg, route oral. To be noted: in vivo. Summed up:
as §3

Data set [13] concerns Human respirovirus 1. As to the kind of experiment: Antiviral activity against type 1 parainfluenza virus infected in mouse assessed as mouse mean death day at 155 mg/kg, po thrice a day for 8 days after 1 hr viral infection (reference value: 8.9 days). It is filed as functional.
For data set [14], the system named is Human respirovirus 1. As to the kind of experiment: Antiviral activity against type 1 parainfluenza virus infected in mouse assessed as mouse survival at 77.5 mg/kg, po thrice a day for 8 days after 1 hr viral infection. It is filed as functional, organism-based. The arrangement: dose 77.5 mg/kg. Summed up:
as §4

The subject of data set [15] is Mus musculus. Description: Toxicity in mouse assessed as survival at 155 mg/kg, po. To be noted: in vivo. More on the design: dose 155 mg/kg, route oral. It is filed as organism-based. Summed up: as §3
Data set [16] deals with Mus musculus. Description: Toxicity in mouse assessed as survival at 99 mg/kg, po. It is filed as organism-based. The arrangement: dose 99 mg/kg, route oral. Particulars: in vivo. Summed up:
as §3

The subject of data set [17] is Human respirovirus 1. Description: Antiviral activity against type 1 parainfluenza virus infected in mouse assessed as mouse mean death day at 99 mg/kg, po thrice a day for 8 days after 1 hr viral infection (reference value: 8.9 days). It is filed as functional.
Data set [18] concerns Human respirovirus 1. Description: Antiviral activity against type 1 parainfluenza virus infected in mouse assessed as mouse mean death day at 49.5 mg/kg, po thrice a day for 8 days after 1 hr viral infection (reference value: 8.9 days). It is filed as functional.

For `NC(=O)c1csc(-c2ccc(CO)o2)n1`, the inhibition at 1000 µM with Ehrlich [1] and in the data set with Ehrlich [2] was 0% throughout. The outcome in the data set with Human alphaherpesvirus 1 and in the data set on KB was inactive.

For the compound `NC(=O)c1csc([C@@H]2O[C@H](CO)[C@@H](O)[C@H]2O)n1` [TIAZOFURIN], the Activity result in the data set with Mus musculus [3] is “Non-toxic”. In addition, the Time with Human respirovirus 1 [4] stood at 11 days; in the data set with Human respirovirus 1 [6], 12.3 days; in the data set with Human respirovirus 1 [7] it was 10.9 days. For the same compound, the Survival entry with Human respirovirus 1 [5] was “Active”. The inhibition at 1000 µM turned out to be 69% with Ehrlich [1] and 0% with Ehrlich [2]. Besides, the outcome in the data set with Human alphaherpesvirus 1 and with KB was Active.

For `C[C@H]1O[C@@H](c2nc(C(N)=O)cs2)[C@H](O)[C@@H]1O`, the inhibition at 1000 µM in the data set with Ehrlich [1] and with Ehrlich [2] was 0% throughout. Further, the result in the data set with Human alphaherpesvirus 1 and in the data set on KB was inactive.

Take `CC(=O)OC[C@H]1O[C@@H](c2nc(C(N)=O)cs2)[C@H](OC(C)=O)[C@@H]1OC(C)=O`: the Survival entry in the data set on Human respirovirus 1 [8], with Human respirovirus 1 [10] and in the data set with Human respirovirus 1 [14] was “Active” each time. The Time in the data set with Human respirovirus 1 [9] worked out at 11.9 days; in the data set with Human respirovirus 1 [11], 11 days; in the data set with Human respirovirus 1 [13] it was 8.6 days. The Activity entry in the data set with Mus musculus [12] and in the data set with Mus musculus [15] was “Non-toxic” throughout. Moreover, the inhibition at 1000 µM was 42% in the data set with Ehrlich [1] and 0% in the data set on Ehrlich [2]. In addition, the outcome in the data set on Human alphaherpesvirus 1 was Active. Also, the outcome in the data set on KB was inactive.

As to `NC(=O)c1ncn([C@@H]2O[C@H](CO)[C@@H](O)[C@H]2O)n1` [RIBAVIRIN], the Activity result in the data set on Mus musculus [16] is reported as “Non-toxic”. Moreover, the results for the Time in the data set on Human respirovirus 1 [17] and with Human respirovirus 1 [18] were 10 days and 12 days, respectively.

Regarding `NC(=O)c1cnc([C@@H]2O[C@H](CO)[C@@H](O)[C@H]2O)s1`, the inhibition at 1000 µM in the data set on Ehrlich [1] was 6.8%; in the data set on Ehrlich [2], 1%. Moreover, the outcome in the data set on Human alphaherpesvirus 1 and in the data set on KB was inactive.

For the compound `NC(=S)c1csc([C@@H]2O[C@H](CO)[C@@H](O)[C@H]2O)n1`, the inhibition at 1000 µM with Ehrlich [1] was determined as 12%; in the data set with Ehrlich [2], 0%. The result with Human alphaherpesvirus 1 and with KB was inactive.
